Test results taken from ChEMBL document CHEMBL3244273, “Analgesic activity of novel spiro heterocycles. 2-Amino-7-oxa-3-thia-1-azaspiro[5,5]undec-1-enes and related compounds” (J Med Chem, 1978).
The source made the active and inactive calls.

Key:
Mus musculus [1] = test: Analgesic activity in po dosed CF-1 mouse assessed as reduction in phenylquinone-induced writhing responses administered 15 mins prior to phenylquinone challenge; format: functional
Rattus norvegicus [2] = test: Analgesic activity against po dosed yeast-induced inflamed foot Sprague-Dawley rat model assessed as increase in pain threshold in inflamed paw measured after 2 hrs; format: functional
Rattus norvegicus [3] = organism: Rattus norvegicus; test: Antiinflammatory activity against mycobacterial adjuvant-induced arthritis in rat; format: functional, organism-based
[4] = Retardation factor of the compound using benzene-ethyl acetate at ratio of 1:1 as solvent system by thin layer chromatography; format: physicochemical
Rattus norvegicus [5] = test: Analgesic activity in po dosed Sprague-Dawley rat by tail flick assay; format: functional
[6] = Acute toxicity in po dosed CF-1S mouse assessed as mortality measured for 5 days; format: organism-based; conditions: in vivo
Method in brief: (§1)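 Male and female CF-1S mice (17-25 g) received the compound suspended in gum acacia solution, orally or intraperitoneally, in groups of six to ten per dose level. Mortality was followed for 24 h after ip dosing and for 5 days after oral dosing. LD50 was calculated by the Miller-Tainter method.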

[7] = Acute toxicity in ip dosed CF-1S mouse assessed as mortality measured for 24 hrs; format: organism-based; conditions: in vivo; method in brief: as §1
Mus musculus [8] = test: Analgesic activity in CF-1 mouse assessed as reduction in phenylquinone-induced writhing responses at 200 mg/kg, po administered 15 mins prior to phenylquinone challenge; format: functional
Method in brief: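 Fifteen min later they received 0.25 mL ip of 0.02% 2-phenyl-1,4-benzoquinone in 19:1 water-ethanol. Writhes were counted for 5 min starting 10 min after the injection, and % protection was calculated versus vehicle controls.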

[9] = Mus musculus, CF-1, po, read-out: ED50
[10] = Rattus norvegicus, Sprague-Dawley, po, 2 h, read-out: ED50

SMILES | ED50 (Mus musculus [1]; [9]) [mg/kg] | ED50 (Rattus norvegicus [2]; [10]) [mg/kg] | Activity (Rattus norvegicus [3]) | also measured
O=C(/N=C1\NC2(CCCCO2)CCS1)c1cccs1 (centres undefined) | 48 | 3.8 | inactive | –
O=C(/N=C1\SCCCN1C(=O)c1ccc(F)cc1)c1ccc(F)cc1 | – | – | – | Rf [4]: 0.5
O=C(/N=C1\NC2(CCCCO2)CCS1)c1ccccc1Cl (centres undefined) | > 200 | – | inactive | –
O=C(/N=C1\NC2(CCCCO2)CCS1)c1ccc(Cl)cc1 (centres undefined) | 1.1 | 2.4 | inactive | –
O=C(/N=C1\NC2(CCCCO2)CCS1)C12CC3CC(CC(C3)C1)C2 (centres undefined) | > 200 | 14 | inactive | –
CC(=O)N(Cc1ccccc1)C1=NC2(CCCCO2)CCS1 (centres undefined) | – | – | – | Rf [4]: 0.37
COc1cc(C(=O)/N=C2\NC3(CCCCO3)CCS2)cc(OC)c1OC (centres undefined) | > 200 | > 200 | inactive | –
O=C(/N=C1\NC2(CCCCO2)CCS1)c1ccc(F)cc1 (single isomer, unassigned; (+)) [listing 1 of 2 here] | – | – | – | ED50 (Mus musculus [1]): 8.8 mg/kg
Cl.O=C(/N=C1\NC2(CCCO2)CCS1)c1ccc(F)cc1 (centres undefined) | 14.8 | 2 | inactive | –
CCCCC1C(=O)N(c2ccccc2)N(c2ccccc2)C1=O [PHENYLBUTAZONE] | 45 | 25 | – | –
O=C(/N=C1\NC2(CCCCO2)CCS1)Nc1ccccc1 (racemic) | > 200 | > 200 | – | –
Cl.c1ccc(C2=NC3(CCCCO3)CCS2)cc1 (racemic) | > 200 | > 200 | – | –
O=C(/N=C1\NC2(CCCCO2)CCS1)c1ccccc1O (centres undefined) | > 200 | > 200 | inactive | –
O=C(/N=C1\NC2(CCCCO2)CCS1)c1cccc2ccccc12 (centres undefined) | > 200 | 28 | – | –
O=C(/N=C1\NCCCS1)c1ccc(F)cc1 | > 100 | > 200 | inactive | Rf [4]: 0.36
O=C(/N=C1\NC2(CCCCO2)CCS1)c1ccco1 (centres undefined) | 42 | – | inactive | –
NC1=NC2(CCCCO2)CCC1.O=C(O)/C=C\C(=O)O (racemic) | > 200 | > 50 | – | –
NC1=NC2(CCCC(c3ccccc3)O2)CCS1.O=C(O)/C=C\C(=O)O (centres undefined) | 64 | > 200 | – | –
O=C(/N=C1\NC2(CCCCO2)CCS1)c1ccc(Br)cc1 (centres undefined) | > 200 | 3.2 | inactive | –
NC1=NC2(CCCO2)CCS1.O=C(O)/C=C\C(=O)O (racemic) | 15 | 4 | inactive | –
c1ccc(/N=C2\NC3(CCCCO3)CCS2)cc1 (racemic) | > 200 | > 100 | – | Rf [4]: 0.45
COc1cccc(OC)c1C(=O)/N=C1\NC2(CCCCO2)CCS1 (centres undefined) | > 200 | > 200 | inactive | –
NC1=NC2(CCCCO2)CCS1.O=C(O)/C=C\C(=O)O (racemic) | 3.6 | 0.6 | inactive | ED50 (Rattus norvegicus [5]): 12 mg/kg; LD50 at 120 h [6]: 120 mg/kg; LD50 at 24 h [7]: 33 mg/kg
CC1(C(=O)/N=C2\NC3(CCCCO3)CCS2)CCCCC1 (centres undefined) | > 200 | 16 | inactive | –
CNC1=NC2(CCCCO2)CCS1 (racemic) | 52 | 21 | inactive | –
CC1CCCC2(CCSC(N)=N2)O1.O=C(O)/C=C\C(=O)O (centres undefined) | 25 | 3.2 | – | –

SMILES | ED50 (Mus musculus [1]; [9]) [mg/kg] | ED50 (Rattus norvegicus [2]; [10]) [mg/kg] | Activity (Rattus norvegicus [3]) | also measured
CC(=O)/N=C1\NC2(CCCCO2)CCS1 (centres undefined) | 3.1 | 1.9 | inactive | –
O=C(/N=C1\NC2(CCCCC2)CCS1)c1ccc(F)cc1 | > 200 | > 100 | inactive | –
O=C(/N=C1\NC2(CCCCO2)CCS1)c1cccc([N+](=O)[O-])c1 (centres undefined) | > 200 | 8.2 | inactive | –
COc1ccc(C(=O)/N=C2\NC3(CCCCO3)CCS2)cc1OC (centres undefined) | 200 | 4.5 | inactive | inhibition in vivo at 200 mg/kg (Mus musculus [8]): -75%
O=C(/N=C1\NC2(CCCCO2)CCS1)c1ccccc1 (centres undefined) | 5 | 2.6 | inactive | –
S=C(/N=C1\NC2(CCCCO2)CCS1)Nc1ccccc1 (racemic) | 200 | > 200 | inactive | inhibition in vivo at 200 mg/kg (Mus musculus [8]): -48%
COc1ccc(C(=O)/N=C2\NC3(CCCCO3)CCS2)cc1 (centres undefined) | 62 | 6 | inactive | –
COc1ccc2c(c1)c(CC(=O)O)c(C)n2C(=O)c1ccc(Cl)cc1 [INDOMETHACIN] | 8.8 | 1.2 | – | –
O=C(/N=C1\NC2(CCCCO2)CCS1)c1cccc(C(F)(F)F)c1 (centres undefined) | > 200 | 11 | inactive | –
O=C(/N=C1\NC2(CCCCO2)CCS1)c1ccc(F)cc1 (stereo in doubt; 33) [listing 1 of 2 here] | – | – | – | ED50 (Mus musculus [1]): 49 mg/kg; ED50 (Rattus norvegicus [2]): 2 mg/kg; ED50 (Rattus norvegicus [5]): 22.3 mg/kg; LD50 at 120 h [6]: 630 mg/kg; LD50 at 24 h [7]: 1370 mg/kg
COc1ccc2c3c1O[C@H]1[C@@H](O)C=C[C@H]4[C@@H](C2)N(C)CC[C@@]341.COc1ccc2c3c1O[C@H]1[C@@H](O)C=C[C@H]4[C@@H](C2)N(C)CC[C@@]341.O.O=P(O)(O)O.O=P(O)(O)O [CODEINE PHOSPHATE] | 18 | 40 | – | –
O=C(/N=C1\NC2(CCCCO2)CCS1)c1ccc(F)cc1 (single isomer, unassigned; (+)) [listing 2 of 2 here] | – | – | inactive | –
O=C1c2ccccc2C(=O)N1C1=NC2(CCCCO2)CCS1 (racemic) | 14.8 | 7 | inactive | –
CN1CC[C@]23c4c5ccc(O)c4O[C@H]2[C@@H](O)C=C[C@H]3[C@H]1C5.CN1CC[C@]23c4c5ccc(O)c4O[C@H]2[C@@H](O)C=C[C@H]3[C@H]1C5.O=S(=O)(O)O | 4.8 | 25 | – | ED50 (Rattus norvegicus [5]): 29.3 mg/kg
CC(=O)Oc1ccccc1C(=O)O [ASPIRIN] | 82 | 50 | – | –
O=C(/N=C1\NC2(CCCCO2)CCS1)c1ccc([N+](=O)[O-])cc1 (centres undefined) | 28 | 0.9 | inactive | –
Cc1cc(C)c(C(=O)/N=C2\NC3(CCCCO3)CCS2)c(C)c1 (centres undefined) | > 200 | > 200 | inactive | –
O=C(/N=C1\NC2(CCCCO2)CCS1)c1cccc(F)c1 (centres undefined) | 9.2 | 1.3 | inactive | –
CCC(=O)O[C@](Cc1ccccc1)(c1ccccc1)[C@H](C)CN(C)C [PROPOXYPHENE] | 48 | 60 | – | –
N#Cc1ccc(C(=O)/N=C2\NC3(CCCCO3)CCS2)cc1 (centres undefined) | 60 | 1 | inactive | –
O=C(/N=C1\NC2(CCCCO2)CCS1)c1ccc(F)cc1 (single isomer, unassigned; (-)) | – | 1.8 | – | ED50 (Mus musculus [1]): 28 mg/kg
NC1=NC2(CCCCC2)CCS1.O=C(O)/C=C\C(=O)O | 6.6 | 19 | inactive | ED50 (Rattus norvegicus [5]): > 50 mg/kg
O=C(/N=C1\NC2(CCCCO2)CCS1)c1ccc(F)cc1 (stereo in doubt; 33) [listing 2 of 2 here] | – | – | inactive | –
Cl.O=C(/C=C/c1ccccc1)/N=C1\NC2(CCCCO2)CCS1 (centres undefined) | 17 | 2.5 | inactive | –
CC(C)(C)C(=O)/N=C1\NC2(CCCCO2)CCS1 (centres undefined) | 200 | 29 | inactive | inhibition in vivo at 200 mg/kg (Mus musculus [8]): -53%
